Active and inactive are the calls of the source. No cut-off for these calls is given here.
Experiments:
Hepatitis C virus [1] = assay: Antiviral activity against HCV pseudoparticle harboring HCV envelope protein E1 and E2 assessed as inhibition of pseudoparticle entry into human Huh7 cells at 5 uM measured after 3 days by Bright-Glo luciferase reporter gene assay relative to control; format: functional, Hepacivirus hominis; conditions: Huh-7, 72 h
Method in brief: (§1)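 HCV pseudoparticle entry screen with each compound at 1 µM and 5 µM in 1% DMSO. DMSO-only wells set maximum entry (negative control); echinocystic acid served as the entry-blocking positive control.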

Hepatitis C virus [2] = assay: Antiviral activity against HCV pseudoparticle harboring HCV envelope protein E1 and E2 assessed as inhibition of pseudoparticle entry into human Huh7 cells at 1 uM measured after 3 days by Bright-Glo luciferase reporter gene assay relative to control; format: functional, Hepacivirus hominis; conditions: Huh-7, 72 h; method in brief: as §1
MDCK = assay: Cytotoxicity against MDCK cells at 50 uM after 40 hrs by CellTiter-Glo assay; format: cell-based, Canis lupus familiaris; conditions: dog
Method in brief: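 Uninfected MDCK cells grown overnight, then cultured 40 h in 1% FBS medium with test compound (50 μM in screen). Viability read by CellTiter-Glo luminescence. DMSO as negative control. Triplicate experiments, standard deviations shown.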

[3] = test system: Influenza A virus (A/WSN/1933(H1N1)); assay: Antiviral activity against Influenza A virus (A/WSN/1933(H1N1)) infected in MDCK cells assessed as reduction in virus-induced cytopathic effect at 50 uM after 40 hrs by CellTiter-Glo assay; format: functional, cell-based
Method in brief: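 Single-concentration screen: overnight-seeded MDCK cells were infected (MOI 0.1) in DMEM/1% FBS with […] TPCK-trypsin, compound at 1% final DMSO. CellTiter-Glo read-out after 40 h. Oseltamivir positive control; triplicate experiments, standard deviations shown.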

Hepatitis C virus [4] = assay: Antiviral activity against HCV pseudoparticle harboring HCV envelope protein E1 and E2 assessed as inhibition of pseudoparticle entry into human Huh7 cells measured after 3 days by Bright-Glo luciferase reporter gene assay; format: functional; conditions: Hepacivirus hominis
[5] = Antiviral activity against Influenza A virus (A/WSN/1933(H1N1)) infected in MDCK cells assessed as reduction in virus-induced cytopathic effect after 40 hrs by CellTiter-Glo assay; format: functional, cell-based
Method in brief: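 MDCK cells were seeded and incubated overnight, then infected (MOI 0.1) in DMEM with 1% FBS, […] TPCK-trypsin and compound dose series at 1% final DMSO. Cell viability was read by CellTiter-Glo luminescence after 40 h. IC50 is the concentration giving 50% inhibition of viral replication; oseltamivir was the positive control.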

[6] = test system: Influenza A virus (A/WSN/1933(H1N1)); assay: Antiviral activity against Influenza A virus (A/WSN/1933(H1N1)) infected in MDCK cells assessed as reduction in virus-induced cytopathic effect at 50 uM by microscopic method; format: functional, cell-based
Method in brief: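 CPE in compound-treated infected MDCK wells was inspected directly by light microscopy, with DMSO-treated infected wells as comparator.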

**Q.** For `C=C[C@@H]1C2=CCOC(=O)C2=CO[C@H]1O[C@@H]1O[C@H](CSC)[C@@H](O)[C@H](O)[C@H]1O`, which inhibition at 5 µM (Hepatitis C virus [1]) is on record?
**A.** 21%

**Q.** What about the inhibition at 1 µM (Hepatitis C virus [2]) of the same compound?
**A.** 14.9%

**Q.** And the Activity (MDCK)?
**A.** Non-Toxic

**Q.** And the Activity [3]?
**A.** Active

**Q.** What does the source list for `C=C[C@@H]1C2=CCOC(=O)C2=CO[C@H]1O[C@@H]1O[C@H](COC(=O)c2ccccc2)[C@@H](F)[C@H](OC(=O)c2ccccc2)[C@H]1OC(=O)c1ccccc1`?
**A.** Activity (MDCK): Non-Toxic; Activity [3]: Active

**Q.** Which inhibition at 5 µM (Hepatitis C virus [1]) does the source give for `C=C[C@@H]1C2=CCOC(=O)C2=CO[C@H]1O[C@@H]1O[C@H](CO)[C@H](S)[C@H](O)[C@H]1OC(=O)c1ccccc1` here?
**A.** 4.5%

**Q.** And the inhibition at 1 µM (Hepatitis C virus [2])?
**A.** 0.3%

**Q.** Which inhibition at 5 µM (Hepatitis C virus [1]) does the source give for `C=C[C@@H]1C2=CCOC(=O)C2=CO[C@H]1O[C@@H]1O[C@H](CNC(C)=O)[C@@H](O)[C@H](O)[C@H]1O` here?
**A.** 11.2%

**Q.** And the inhibition at 1 µM (Hepatitis C virus [2])?
**A.** 0.2%

**Q.** Which results are given for `C=C[C@@H]1C2=CCOC(=O)C2=CO[C@H]1O[C@@H]1O[C@H](CO)[C@@H](O)[C@H](O)[C@H]1O` [GENTIOPICROSIDE]?
**A.** inhibition at 5 µM (Hepatitis C virus [1]): 2.1%; inhibition at 1 µM (Hepatitis C virus [2]): 0.6%

**Q.** With `C=C[C@@H]1C2=CCOC(=O)C2=CO[C@H]1O[C@@H]1O[C@H](CO)[C@@H](S)[C@H](O)[C@H]1O` as the compound, how does the inhibition at 5 µM (Hepatitis C virus [1]) read?
**A.** 18.6%

**Q.** What about the inhibition at 1 µM (Hepatitis C virus [2]) of the same compound?
**A.** 5.6%

**Q.** With `C=C[C@@H]1C2=CCOC(=O)C2=CO[C@H]1O[C@@H]1O[C@H](CSC(C)=O)[C@@H](OC(C)=O)[C@H](OC(C)=O)[C@H]1OC(C)=O` as the compound, how does the inhibition at 5 µM (Hepatitis C virus [1]) read?
**A.** 21.7%

**Q.** What about the inhibition at 1 µM (Hepatitis C virus [2]) of the same compound?
**A.** 30.4%

**Q.** And the Activity (MDCK)?
**A.** Non-Toxic

**Q.** And the Activity [3]?
**A.** Active

**Q.** With `C=C[C@@H]1C2=CCOC(=O)C2=CO[C@H]1O[C@@H]1O[C@H](CNC(C)=O)[C@@H](OC(C)=O)[C@H](OC(C)=O)[C@H]1OC(C)=O` as the compound, how does the inhibition at 5 µM (Hepatitis C virus [1]) read?
**A.** 8.8%

**Q.** What about the inhibition at 1 µM (Hepatitis C virus [2]) of the same compound?
**A.** 9.1%

**Q.** What does the source list for `C=C[C@@H]1C2=CCOC(=O)C2=CO[C@H]1O[C@@H]1O[C@H](COC(=O)c2ccccc2)[C@H](SC(C)=O)[C@H](OC(=O)c2ccccc2)[C@H]1OC(=O)c1ccccc1`?
**A.** inhibition at 5 µM (Hepatitis C virus [1]): 26.6%; inhibition at 1 µM (Hepatitis C virus [2]): 9.5%

**Q.** For `C=C[C@@H]1C2=CCOC(=O)C2=CO[C@H]1O[C@@H]1O[C@H](COC(=O)c2ccccc2)[C@H](F)[C@H](OC(=O)c2ccccc2)[C@H]1OC(=O)c1ccccc1`, which inhibition at 5 µM (Hepatitis C virus [1]) is on record?
**A.** 0.2%

**Q.** What about the inhibition at 1 µM (Hepatitis C virus [2]) of the same compound?
**A.** 0.1%

**Q.** With `C=C[C@@H]1C2=CCOC(=O)C2=CO[C@H]1O[C@@H]1O[C@H](COC(=O)c2ccccc2)[C@@H](SC(C)=O)[C@H](OC(=O)c2ccccc2)[C@H]1OC(=O)c1ccccc1` as the compound, how does the inhibition at 5 µM (Hepatitis C virus [1]) read?
**A.** 45.1%

**Q.** What about the inhibition at 1 µM (Hepatitis C virus [2]) of the same compound?
**A.** 0.2%

**Q.** And the inhibition (Hepatitis C virus [4])?
**A.** Dose-dependent effect

**Q.** For `CC1(C)CC[C@]2(C(=O)O)[C@H](O)C[C@]3(C)C(=CC[C@@H]4[C@@]5(C)CC[C@H](O)C(C)(C)[C@@H]5CC[C@]43C)[C@@H]2C1`, which inhibition at 5 µM (Hepatitis C virus [1]) is on record?
**A.** 69.6%

**Q.** And the inhibition at 1 µM (Hepatitis C virus [2])?
**A.** 30.7%

**Q.** For `C=C[C@@H]1C2=CCOC(=O)C2=CO[C@H]1O[C@@H]1O[C@H](COC(=O)c2ccccc2)[C@@H](N=[N+]=[N-])[C@H](OC(=O)c2ccccc2)[C@H]1OC(=O)c1ccccc1`, which inhibition at 5 µM (Hepatitis C virus [1]) is on record?
**A.** 4.7%

**Q.** What about the inhibition at 1 µM (Hepatitis C virus [2]) of the same compound?
**A.** 0.1%

**Q.** Which results are given for `C=C[C@@H]1C2=CCOC(=O)C2=CO[C@H]1O[C@@H]1O[C@H](COC(=O)c2ccccc2)[C@H](N=[N+]=[N-])[C@H](OC(=O)c2ccccc2)[C@H]1OC(=O)c1ccccc1`?
**A.** inhibition at 5 µM (Hepatitis C virus [1]): 17.9%; inhibition at 1 µM (Hepatitis C virus [2]): 0.2%

**Q.** Which IC50 [5] does the source give for `CCOC(=O)C1=C[C@@H](OC(CC)CC)[C@H](NC(C)=O)[C@@H](N)C1` [OSELTAMIVIR] here?
**A.** 33.6 µM

**Q.** With `C=C[C@@H]1C2=CCOC(=O)C2=CO[C@H]1O[C@@H]1O[C@H](CF)[C@@H](OC(C)=O)[C@H](OC(C)=O)[C@H]1OC(C)=O` as the compound, how does the inhibition at 5 µM (Hepatitis C virus [1]) read?
**A.** 7.8%

**Q.** What about the inhibition at 1 µM (Hepatitis C virus [2]) of the same compound?
**A.** 1.1%

**Q.** For `C=C[C@@H]1C2=CCOC(=O)C2=CO[C@H]1O[C@@H]1O[C@H](CO)[C@H](N=[N+]=[N-])[C@H](O)[C@H]1O`, which inhibition at 5 µM (Hepatitis C virus [1]) is on record?
**A.** 23.3%

**Q.** What about the inhibition at 1 µM (Hepatitis C virus [2]) of the same compound?
**A.** 11.7%

**Q.** And the Activity (MDCK)?
**A.** Non-Toxic

**Q.** What about the Activity [3] of the same compound?
**A.** Active

**Q.** Which inhibition at 5 µM (Hepatitis C virus [1]) does the source give for `C=C[C@@H]1C2=CCOC(=O)C2=CO[C@H]1O[C@@H]1OC(COC(=O)c2ccccc2)=C[C@H](OC(=O)c2ccccc2)[C@H]1OC(=O)c1ccccc1` here?
**A.** 40.3%

**Q.** What about the inhibition at 1 µM (Hepatitis C virus [2]) of the same compound?
**A.** 0.5%

**Q.** What about the Activity (MDCK) of the same compound?
**A.** Non-Toxic

**Q.** What about the inhibition (Hepatitis C virus [4]) of the same compound?
**A.** Dose-dependent effect

**Q.** And the Activity [3]?
**A.** Active

**Q.** What about the IC50 [5] of the same compound?
**A.** 44 µM

**Q.** Which inhibition at 5 µM (Hepatitis C virus [1]) does the source give for `C=C[C@@H]1C2=CCOC(=O)C2=CO[C@H]1O[C@@H]1O[C@H](CF)[C@@H](O)[C@H](O)[C@H]1O` here?
**A.** 1%

**Q.** And the inhibition at 1 µM (Hepatitis C virus [2])?
**A.** 0.3%

**Q.** Which results are given for `C=C[C@@H]1C2=CCOC(=O)C2=CO[C@H]1O[C@@H]1O[C@H](CS)[C@@H](O)[C@H](O)[C@H]1O`?
**A.** inhibition at 5 µM (Hepatitis C virus [1]): 0.1%; inhibition at 1 µM (Hepatitis C virus [2]): 0.2%; Activity (MDCK): Non-Toxic; Activity [3]: Active

**Q.** Which results are given for `C=C[C@@H]1C2=CCOC(=O)C2=CO[C@H]1O[C@@H]1O[C@H](COC(=O)c2ccccc2)[C@@H](O)[C@H](OC(=O)c2ccccc2)[C@H]1OC(=O)c1ccccc1`?
**A.** inhibition at 5 µM (Hepatitis C virus [1]): 8.1%; inhibition at 1 µM (Hepatitis C virus [2]): 0.7%

**Q.** With `C=C[C@@H]1C2=CCOC(=O)C2=CO[C@H]1O[C@@H]1O[C@H](COC(c2ccccc2)(c2ccccc2)c2ccccc2)[C@@H](O)[C@H](O)[C@H]1O` as the compound, how does the Activity (MDCK) read?
**A.** Toxic

**Q.** With `C=C[C@@H]1C2=CCOC(=O)C2=CO[C@H]1O[C@@H]1O[C@H](CO)[C@@H](F)[C@H](O)[C@H]1O` as the compound, how does the inhibition at 5 µM (Hepatitis C virus [1]) read?
**A.** 45.9%

**Q.** And the inhibition at 1 µM (Hepatitis C virus [2])?
**A.** 0.9%

**Q.** And the inhibition (Hepatitis C virus [4])?
**A.** Dose-dependent effect

**Q.** For `C=C[C@@H]1C2=CCOC(=O)C2=CO[C@H]1O[C@@H]1O[C@H](CSC)[C@@H](OC(C)=O)[C@H](OC(C)=O)[C@H]1OC(C)=O`, which Activity (MDCK) is on record?
**A.** Non-Toxic

**Q.** What about the Activity [3] of the same compound?
**A.** Active

**Q.** For `C=C[C@@H]1C2=CCOC(=O)C2=CO[C@H]1O[C@@H]1O[C@H](CO)[C@@H](N=[N+]=[N-])[C@H](O)[C@H]1O`, which inhibition at 5 µM (Hepatitis C virus [1]) is on record?
**A.** 0.4%

**Q.** And the inhibition at 1 µM (Hepatitis C virus [2])?
**A.** 0.2%

**Q.** What about the Activity (MDCK) of the same compound?
**A.** Non-Toxic

**Q.** What about the Activity [3] of the same compound?
**A.** Active

**Q.** For `C=C[C@@H]1C2=CCOC(=O)C2=CO[C@H]1O[C@@H]1O[C@H](COC(=O)c2ccccc2)[C@@H](OS(C)(=O)=O)[C@H](OC(=O)c2ccccc2)[C@H]1OC(=O)c1ccccc1`, which inhibition at 5 µM (Hepatitis C virus [1]) is on record?
**A.** 40.4%

**Q.** What about the inhibition at 1 µM (Hepatitis C virus [2]) of the same compound?
**A.** 38.2%

**Q.** What about the Activity [6] of the same compound?
**A.** Active

**Q.** And the Activity (MDCK)?
**A.** Non-Toxic

**Q.** What about the inhibition (Hepatitis C virus [4]) of the same compound?
**A.** Dose-dependent effect

**Q.** What about the Activity [3] of the same compound?
**A.** Active

**Q.** What about the IC50 [5] of the same compound?
**A.** 39.5 µM

**Q.** Which results are given for `C=C[C@@H]1C2=CCOC(=O)C2=CO[C@H]1O[C@@H]1O[C@H](CO)[C@H](F)[C@H](O)[C@H]1O`?
**A.** inhibition at 5 µM (Hepatitis C virus [1]): 13.3%; inhibition at 1 µM (Hepatitis C virus [2]): 0.7%; Activity (MDCK): Non-Toxic; Activity [3]: Active; IC50 [5]: 45.2 µM
